Reference: paper PMC10166615 (Bioorganic & Medicinal Chemistry, 2023)

Columns and labels:
[1] = Liver microsomes metabolic stability, human; type: in vitro ADME
[2] = Liver microsomes metabolic stability, mouse; type: in vitro ADME
Summary of the method: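 Mouse liver microsomes at 0.5 mg/mL final protein in K/Mg buffer. Test compound went from a 10 mM stock in ACN into a 1.5 µM spiking solution containing 0.75 mg/mL microsomes. After 5 min pre-incubation at 37 °C, reactions were started with 6 mM NADPH stock. They were quenched with ACN containing internal standard at 0, 5, 15, 30 and 45 min, then shaken and centrifuged.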

[3] = Pharmacokinetics after p.o. and i.v. administration; type: in vivo; details: mouse
SARS-CoV-2 = experiment: Antiviral activity in Vero E6 cells; type: cell-based; details: for antiviral activity relative to nirmatrelvir: EC50 against SARS-CoV-2 compared with nirmatrelvir

Compound: CC(C)(C)[C@H](NC(=O)C(F)(F)F)C(=O)N1C[C@@H]2CCC[C@@H]2[C@H]1C(=O)N[C@H](C#N)C[C@@H]1CCNC1=O [1a, (1S,3aR,6aS)-N-((S)-1-cyano-2-((S)-2-oxopyrrolidin-3-yl)ethyl)-2-((S)-3,3-dimethyl-2-(2,2,2-trifluoroacetamido)butanoyl)octahydrocyclopenta[c]pyrrole-1-carboxamide]
- CLint scaled at 1 µM [1]: 22 mL/min/kg
- half-life at 1 µM [1]: 78.9 min
- metabolic stability (in words) [1]: moderate metabolic stability
- CLint scaled at 1 µM [2]: 368 mL/min/kg
- half-life at 1 µM [2]: 14.8 min
- metabolic stability (in words) [2]: susceptible to metabolic effects
- AUC(0-inf) ([3]; male, plasma, iv, 10 mg/kg): 2670 ng·h/mL
- AUC(0-t) ([3]; male, plasma, iv, 10 mg/kg): 2670 ng·h/mL
- MRT inf ([3]; male, plasma, iv, 10 mg/kg): 14.4 min
- clearance ([3]; male, plasma, iv, 10 mg/kg): 69.3 mL/min/kg
- half-life ([3]; male, plasma, iv, 10 mg/kg): 66 min
- bioavailability ([3]; male, plasma, oral, 20 mg/kg): 22.8%
- AUC(0-inf) ([3]; male, plasma, po, 20 mg/kg): 1220 ng·h/mL
- AUC(0-t) ([3]; male, plasma, po, 20 mg/kg): 1220 ng·h/mL
- Cmax ([3]; male, plasma, po, 20 mg/kg): 1310 ng/mL
- MRT inf ([3]; male, plasma, po, 20 mg/kg): 52.8 min
- Tmax ([3]; male, plasma, po, 20 mg/kg): 25.2 min
- half-life ([3]; male, plasma, po, 20 mg/kg): 60 min
- Vss_obs ([3]; i.v. (10 mg/kg)): 1011.00 mL/kg
- RNA copy inhibition% (SARS-CoV-2; 1 μM compound, preliminary screening): 70%
- antiviral activity relative to nirmatrelvir (SARS-CoV-2): 2 fold

Compound: CC(C)(C)[C@H](NS(=O)(=O)C(F)(F)F)C(=O)N1C[C@H]2[C@@H]([C@H]1C(=O)N[C@H](C#N)C[C@@H]1CCNC1=O)C2(C)C [2b, (1R,2S,5S)-N-((S)-1-cyano-2-((S)-2-oxopyrrolidin-3-yl)ethyl)-3-((S)-3,3-dimethyl-2-((trifluoromethyl)sulfonamido)butanoyl)-6,6-dimethyl-3-azabicyclo[3.1.0]hexane-2-carboxamide]
- CLint scaled at 0.75 h, 1 µM [1]: 2.67 mL/min/kg
- metabolic stability (in words) [1]: stable
- CLint scaled at 0.75 h, 1 µM [2]: 55.8 mL/min/kg
- metabolic stability (in words) [2]: moderate metabolic stability
- clearance ([3]; male, plasma, iv, 10 mg/kg): 41 mL/min/kg
- antiviral activity relative to nirmatrelvir (SARS-CoV-2): 4 fold

Compound: CC(C)(C)[C@H](NC(=O)C(F)(F)F)C(=O)N1C[C@H]2[C@@H]([C@H]1C(=O)N[C@H](C#N)C[C@@H]1CCNC1=O)C2(C)C [Nirmatrelvir, reference compound]
- CLint scaled at 0.75 h, 1 µM [2]: 1180 mL/min/kg
- clearance ([3]; male, plasma, iv, 10 mg/kg): 50.1 mL/min/kg
